Laboratory results published in ChEMBL document CHEMBL3243980, “Structural analogues of L-glutamic Acid gamma-(4-hydroxyanilide) and gamma-(3,4-dihydroxyanilde) as potential agents against melanoma” (1979).

Test system: B16
Assay: Cytotoxicity against mouse B16 cells after 48 hrs
Type: functional
Conditions: B16, 48 h, read-out: ID50 (the source's name)
How it was run: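 Moderately pigmented B16 murine melanoma cells grown as monolayers in McCoy's 5A medium plus 10% fetal calf serum, in exponential growth at assay. Drug added 24 h after plating, incubation continued another 48 h. Four dose levels tested in triplicate, generally 0.1–1.0 mM (0.01–0.1 mM for one compound); ID50 reported as mM, SD within ±10% of mean.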

| Structure (SMILES) | IC50 |
| --- | --- |
| N[C@@H](CCC(=O)Nc1cc(O)ccc1O)C(=O)O | 51 µM |
| N[C@@H](CC(=O)Nc1ccc(O)cc1)C(=O)O | 310 µM |
| N[C@@H](CCC(=O)Nc1ccc2c(c1)OCO2)C(=O)O | > 1000 µM |
| NCCCC(=O)Nc1ccc(O)cc1 | > 1000 µM |
| O=C(CCCC(=O)Nc1ccc(O)cc1)Nc1ccc(O)cc1 | > 1000 µM |
| COc1ccc(NC(=O)CC[C@H](N)C(=O)O)cc1 | > 1000 µM |
| O=C(O)CCCC(=O)Nc1ccc(O)cc1 | > 1000 µM |
| N[C@@H](CCC(=O)Nc1cccc(O)c1)C(=O)O | 1000 µM |
| N[C@@H](CCC(=O)Nc1ccc(O)c(O)c1)C(=O)O | 270 µM |
| N[C@@H](CCC(=O)O)C(=O)Nc1ccc(O)cc1 | > 1000 µM |
| N[C@@H](CCC(=O)Nc1ccc(O)cc1)C(=O)O | 100 µM |
